Screens as filed in PubChem.
Hits are enriched below; roughly 4.8% of the tested compounds scored in any of these assays.
T cruzi inh = T. cruzi replication inhibition | T. cruzi beta-gal in NIH3T3, luminescence, 90 h | inhibition, % (no concentration beside the values) | hit rate 1.4% among 300,000 | AID 1885;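 active means mean inhibition across valid replicates above about 55%, limit read from the data; inconclusive means mean below that limit but half or more replicates reach it; inactive means mean below it, under half of replicates reach it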;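 further: signal also drops with host cell toxicity which is not excluded here; 0% = plate median of DMSO wells and 100% = zero luminescence signal; higher percent means less beta-gal luminescence so fewer parasites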
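assay system = mouse NIH/3T3 fibroblasts infected with β-gal-expressing T. cruzi Tulahuen C4 | input = 5,000 NIH/3T3 host cells per well | buffer or medium = DMEM plus 2% FBS | timing = 3 h host attachment, then at least 90 h co-culture | measured by = GalScreen luminescence, 60 min | evaluation = luminescence reflecting intracellular parasite burden, expressed as percent inhibition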
HSF-1 act = increases HSF-1 driven luciferase reporter signal; NIH3T3-HGL HSF-1 luciferase reporter, MG132, 8 h; 100% = twice DMSO control signal; AID 504408; activation, % at 9 µM; hit rate 1.7% among 300,000;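 active means mean replicate activation of at least 50% with a set share of replicates each reaching 50%; inconclusive means only one of those two conditions met; inactive means mean below 50% and too few replicates reaching it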;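 further: 0% = median of the neutral control wells and 100% = twice that signal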
GPR7 antagonist = blocks human GPR7 receptor signaling; GPR7-expressing cells, fluorescence antagonist assay; inhibition, % at 4.4 µM; hit rate 1.1% among 290,000; AID 1861; in the data active means inhibition above about 16%, passing the limit was not always enough;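 further: cells stimulated with the agonist NPW; 0% = agonist with vehicle and 100% = vehicle without agonist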
Target sequence (P48145 whole entry, looked up): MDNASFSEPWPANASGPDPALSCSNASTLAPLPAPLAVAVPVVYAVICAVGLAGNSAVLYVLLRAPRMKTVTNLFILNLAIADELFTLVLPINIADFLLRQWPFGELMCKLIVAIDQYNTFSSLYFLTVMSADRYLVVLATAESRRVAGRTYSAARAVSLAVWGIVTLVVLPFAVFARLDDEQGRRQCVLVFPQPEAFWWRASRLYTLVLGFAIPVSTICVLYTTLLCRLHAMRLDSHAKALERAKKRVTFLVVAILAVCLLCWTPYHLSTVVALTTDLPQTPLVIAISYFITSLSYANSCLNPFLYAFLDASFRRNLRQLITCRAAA
Jurkat NFkB inh = inhibitors of the PMA/ionomycin-induced NF-kB reporter in Jurkat cells. PMA/ionomycin-induced NF-kB luciferase reporter, luminescence. inhibition, % at 4 µM. hit rate 0.53% among 330,000. AID 435003; in the data active means inhibition above about 50%
697 NFkB inh = inhibitors of the PMA/ionomycin-induced NF-kB reporter in 697 B cells; 697 B-cell NF-kB luciferase reporter, 16 h; hit rate 0.33% among 330,000; AID 435022; inhibition, % at 4 µM; in the data active means inhibition above about 35%
HSF1 inh = HSF1 inhibition; NIH3T3-HGL HSE-luciferase, MG132-induced, luminescence 8 h; active compounds read low; activity change, negative = inhibition, % at 7.5 µM (by protocol); hit rate 0.77% among 300,000;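 active means more than half of replicate wells show activity change below -50%, luminescence cut by over half; inconclusive means some wells, but at most half, below -50%; inactive means no replicate well below -50%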;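 further: luciferase reports HSF-1 transcriptional activity via heat shock element; 0% = median of DMSO wells and -100% = zero luminescence signal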
GPR7 antag cf = confirmation of human GPR7 antagonists; shares compounds with GPR7 antagonist; GPR7-expressing cells, calcium fluorescence antagonist mode; inhibition, % at 4.4 µM; hit rate 52% among 2,400; AID 1952; in the data active means inhibition above about 24%;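 further: stimulated with the GPR7 agonist NPW; 0% = agonist plus vehicle and 100% = vehicle alone without agonist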
MCHR1 antagonist = counter-screen for GPR7 antagonists: antagonists of human MCHR1 | MCHR1-expressing cells, fluorescence antagonist assay | inhibition, % at 4.4 µM | shares compounds with GPR7 antagonist | hit rate 62% among 2,400 | AID 2148; in the data active means inhibition above about 22%;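 further: 0% = vehicle with agonist and 100% = vehicle without agonist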
Starred values were filed as active, the others as inactive; ? = inconclusive; . = no result given.

SMILES | T cruzi inh | HSF-1 act | GPR7 antagonist | Jurkat NFkB inh | 697 NFkB inh | HSF1 inh | GPR7 antag cf | MCHR1 antagonist
O=[N+]([O-])c1ccc(NC(=S)NCCc2ccc(Cl)cc2)cc1 | 53 | -4 | 49* | 20 | -4 | -8 | 65* | 70*
CC(=O)Nc1ccc(N(C(=O)CNC(=O)c2cccs2)C(C(=O)NC(C)(C)C)c2ccccc2)cc1 (stereo not drawn) | -13 | 7 | -5 | 8 | 4 | -2 | . | .
COc1ccc(C2OCC3(CO2)SC(N)=NC3=O)cc1 (stereo not drawn) | -6 | -2 | -3 | 12 | 10 | -6 | . | .
COc1cccc(CN(C(=O)c2ccccc2Br)C2CCS(=O)(=O)C2)c1 (stereo not drawn) | -5 | 14 | -4 | -19 | 2 | -5 | . | .
COc1ccccc1CNC(=O)CN(C)Cc1ccc(SC)cc1 | -3 | 2 | 26* | 33 | -21 | 0 | 37* | 36*
O=C(CN1CCN(c2ccc(O)cc2)CC1)Nc1ccc(S(=O)(=O)N2CCCC2)cc1 | . | . | . | 6 | -4 | . | . | .
C=CCN1CC(c2nc3ccccc3n2CCOc2ccccc2)CC1=O (stereo not drawn) | -8 | 7 | 33* | 9 | -3 | 5 | 2 | 7
CCCOc1ccc(C(=O)CCC(=O)OCC(=O)Nc2cccc(S(N)(=O)=O)c2)cc1 | . | . | . | -13 | 17 | . | . | .
COc1cc(CNC(C)(C)CO)cc(Br)c1OCc1ccc(Cl)cc1Cl | 50 | 10 | 29* | 6 | 1 | -2 | 57* | 57*
Cn1cc(C(c2ccccn2)c2cn(C)c3ccccc23)c2ccccc21 | 31 | 13 | 26* | 0 | -9 | 13 | 41* | 45*
CCOc1ccc(C2CC(=O)c3c([nH]c(C(=O)OC)c3C)C2)cc1OC (stereo not drawn) | 4 | -1 | 13 | -6 | 16 | -2 | . | .
Cc1cc(NC(=O)CSc2nc3ccccc3cc2C#N)no1 | 0 | ? | -9 | -58 | -34 | 23 | . | .
CN(c1ccc(OCC(=O)OCC(=O)c2c(N)n(C)c(=O)n(C)c2=O)cc1)S(=O)(=O)c1ccc2ccccc2c1 | -10 | 0 | -4 | 12 | 5 | -1 | . | .
C=CCNCC(=O)N1N=C(c2ccc3ccccc3c2)CC1c1ccc(OC)cc1 (stereo not drawn) | 46 | 7 | 15 | 16 | -3 | 1 | . | .
CN(C[C@H](Cc1ccccc1)N(C[C@H](Cc1ccccc1)N(CC1(c2ccccc2)CC1)N=O)N=O)N=O | 54 | 8 | -14 | -5 | 6 | 5 | . | .
CCN1CCN(C(=O)CSc2cc(=O)n(C)c3ccccc23)CC1 | 2 | 12 | -16 | 8 | 14 | -1 | . | .
CCOC(=O)c1cc2[nH]c3ccccc3c2[n+](-c2ccc([N+](=O)[O-])cc2)c1C | 50 | 31 | 23* | 16 | -7 | 17 | 18 | 16
CC(C)(C)c1cc(CP(=O)(c2ccccc2)c2ccccc2)cc(C(C)(C)C)c1O | 40 | -2 | 35* | -17 | -37 | 6 | 30* | 42*
CC(C)c1nc(SCC(=O)c2c[nH]c3ccccc23)n[nH]1 | 2 | 12 | 33* | -1 | 7 | -4 | 8 | 18
CCOC(=O)N(NC(=O)C(O)(c1ccccc1)c1ccccc1)c1ccccc1 | 5 | 19 | 31* | 13 | 11 | 11 | 19 | 28*
COc1ccc(C)cc1NC(=O)c1ccc(N(C)S(C)(=O)=O)cc1 | 3 | 20 | 31* | -17 | -12 | 8 | 7 | 16
O=C(c1ccccc1)c1ccc(Cn2cc(-c3ccccc3)nn2)cc1 | -7 | 17 | 41* | -2 | -26 | 22 | 47* | 61*
Clc1cccc(-c2nnc(SC/C=C/c3ccccc3)n2Cc2ccco2)c1 | 3 | 0 | 27* | -20 | -29 | -1 | 44* | 72*
COc1ccc(Cc2nc3ccc(C(=O)NCCc4cccc(C)n4)cc3o2)cc1 | -9 | -45 | -10 | 14 | -9 | -34 | . | .
O=C(NC(=S)Nc1nc2c(ccc3ccccc32)s1)c1cccs1 | 2 | -34 | -13 | 5 | -9 | -21 | . | .
SMILES | T cruzi inh | HSF-1 act | GPR7 antagonist | Jurkat NFkB inh | 697 NFkB inh | HSF1 inh | GPR7 antag cf | MCHR1 antagonist
COCC(C)NS(=O)(=O)c1ccccc1 (stereo not drawn) | -9 | 3 | 9 | 6 | 1 | -1 | . | .
CC(OC(=O)c1ccc(Cl)nc1)C(=O)NCc1ccc2c(c1)OCO2 (stereo not drawn) | -4 | 5 | . | 3 | -3 | 3 | . | .
CN(C)S(=O)(=O)c1ccc(Cl)c(C(=O)Nc2nc3ccccc3[nH]2)c1 | -8 | 6 | -1 | -7 | 6 | -2 | . | .
S=C(NCC1CCCO1)N1CCN(c2nc(-c3ccc(Cl)cc3)cs2)CC1 (stereo not drawn) | 33 | 17 | 21* | 21 | -2 | 5 | 58* | 72*
CCCC(CCC)C(=O)Nc1ccc2c(c1)N(C(=O)CCN1CCN(C)CC1)c1ccccc1CC2 | 8 | -68 | 28* | -13 | 9 | -63* | 28* | 18
Fc1ccc(Cn2nnnc2C(c2ccc(Cl)cc2)N2CCSCC2)cc1 (stereo not drawn) | -1 | 21 | 34* | 4 | 10 | 6 | 40* | 27*
O=S(=O)(c1cccc(Br)c1)N1CCN(c2ccnc3cc(Cl)ccc23)CC1 | 25 | 1 | 16 | 8 | 22 | 3 | . | .
COc1cc(C)ccc1Oc1ncnc(N)c1[N+](=O)[O-] | -5 | -5 | 51* | 9 | -10 | 6 | -6 | -6
CN(C)CCNC(=O)c1ccc(Sc2ccc(Br)cc2)c([N+](=O)[O-])c1 | 77* | 5 | 23* | -3 | -27 | -3 | 37* | 42*
Cc1cc(N2CCCCC2)nc(N)n1 | 4 | -12 | 43* | -11 | 11 | 0 | 53* | 75*
COc1ccc(-c2nc(CN3CCN(Cc4cccc(F)c4)CC3)c(C)o2)cc1 | 50 | -1 | -6 | -2 | -3 | -8 | . | .
COc1ncccc1-c1nnn(-c2ccccc2)n1 | -22 | 29 | 3 | -144 | -186 | 32 | . | .
O=C(c1ccco1)N1c2ccccc2Sc2ccccc21 | 34 | 0 | -3 | 0 | -7 | -6 | . | .
O=C(NCCc1ccccc1)C1CCN(Cc2cccc3ccccc23)CC1 | 18 | 4 | 28* | 6 | 5 | -3 | 4 | 10
